Laboratory results published in ChEMBL document CHEMBL1641508, “Effect of structurally constrained oxime-ether linker on PPAR subtype selectivity: Discovery of a novel and potent series of PPAR-pan agonists” (Bioorg Med Chem, 2011).
pEC50: −log10 of the molar value. The source made the active and inactive calls. No cut-off for these calls is given here.

Experiments:
[1] = target: T1, Peroxisome proliferator-activated receptor delta (Homo sapiens) (UniProt Q03181); assay: Agonist activity at human PPARdelta expressed in HepG2 cells co-transfected with PPRE3-TK-luc assessed as beta-galactosidase activity after 20 to 22 hrs by luciferase based transactivation assay relative to GW-501516; format: functional, cell-based
T1 sequence (whole entry): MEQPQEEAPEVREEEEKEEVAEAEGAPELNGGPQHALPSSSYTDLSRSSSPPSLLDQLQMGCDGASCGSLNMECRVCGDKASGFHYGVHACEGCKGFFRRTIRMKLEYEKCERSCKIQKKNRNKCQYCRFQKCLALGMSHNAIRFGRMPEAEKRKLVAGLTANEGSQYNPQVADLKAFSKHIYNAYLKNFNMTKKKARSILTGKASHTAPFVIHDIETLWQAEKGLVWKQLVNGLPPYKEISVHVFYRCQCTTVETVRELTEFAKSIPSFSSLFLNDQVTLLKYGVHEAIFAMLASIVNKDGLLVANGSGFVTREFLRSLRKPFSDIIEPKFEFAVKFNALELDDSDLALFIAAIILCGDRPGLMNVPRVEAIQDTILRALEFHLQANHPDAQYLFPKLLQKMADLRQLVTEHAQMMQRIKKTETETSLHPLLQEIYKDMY
Procedure, shortened: (§1)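 HepG2 (MEM, 10% FBS, NEAA, pyruvate, pen/strep) seeded 400,000 cells/well, transfected (Superfect) with pSG5 vector carrying full-length hPPAR cDNA plus PPRE3-TK-luc; 3 h at 37 °C, 5% CO2, then ligand-containing medium added, 20–22 h.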

[2] = target: T2, Peroxisome proliferator-activated receptor alpha (Homo sapiens) (UniProt Q07869); assay: Agonist activity at human PPARalpha expressed in HepG2 cells co-transfected with PPRE3-TK-luc assessed as beta-galactosidase activity after 20 to 22 hrs by luciferase based transactivation assay relative to WY-14643; format: functional, cell-based; procedure, shortened: as §1
T2 sequence (whole entry): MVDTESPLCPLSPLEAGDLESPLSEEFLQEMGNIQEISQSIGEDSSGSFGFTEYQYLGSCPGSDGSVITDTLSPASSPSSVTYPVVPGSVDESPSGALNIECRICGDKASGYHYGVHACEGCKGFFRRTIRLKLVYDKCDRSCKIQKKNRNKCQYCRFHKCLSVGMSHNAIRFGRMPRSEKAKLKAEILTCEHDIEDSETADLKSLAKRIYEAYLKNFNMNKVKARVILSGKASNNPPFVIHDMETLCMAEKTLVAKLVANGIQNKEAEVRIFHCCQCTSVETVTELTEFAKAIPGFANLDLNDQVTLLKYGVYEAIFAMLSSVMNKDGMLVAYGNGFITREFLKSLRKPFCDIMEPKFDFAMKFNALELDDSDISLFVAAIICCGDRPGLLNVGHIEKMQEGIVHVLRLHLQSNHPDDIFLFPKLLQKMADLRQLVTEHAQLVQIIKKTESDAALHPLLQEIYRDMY

Mus musculus [3] = assay: Antihyperlipidemic activity in db/db mouse assessed as reduction of serum triglyceride level at 3 mg/kg, po qd for 14 days relative to control; format: functional; set-up: scale not given: the % may be the effect or the level left
Procedure, shortened: (§2)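 Male db/db mice, 12–14 weeks, 30–40 g, tail-bled before the study. Groups of six were matched for plasma glucose, TG and TC. Dosing was oral once daily for 14 days, with vehicle 0.5% methylcellulose in water, and mice were fed ad libitum. About 1 h after the last dose, mice were tail-bled and serum/plasma glucose and TG measured. Values are % change versus vehicle-treated mice, mean ± SD (n = 6).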

Mus musculus [4] = assay: Antihyperglycemic activity in db/db mouse assessed as reduction of serum glucose level at 3 mg/kg, po qd for 14 days relative to control; format: functional; set-up: scale not given: the % may be the effect or the level left; procedure, shortened: as §2
[5] = target: T3, Peroxisome proliferator-activated receptor gamma (Homo sapiens, UniProt P37231); format: functional, cell-based, HepG2
T3 sequence (P37231 whole entry): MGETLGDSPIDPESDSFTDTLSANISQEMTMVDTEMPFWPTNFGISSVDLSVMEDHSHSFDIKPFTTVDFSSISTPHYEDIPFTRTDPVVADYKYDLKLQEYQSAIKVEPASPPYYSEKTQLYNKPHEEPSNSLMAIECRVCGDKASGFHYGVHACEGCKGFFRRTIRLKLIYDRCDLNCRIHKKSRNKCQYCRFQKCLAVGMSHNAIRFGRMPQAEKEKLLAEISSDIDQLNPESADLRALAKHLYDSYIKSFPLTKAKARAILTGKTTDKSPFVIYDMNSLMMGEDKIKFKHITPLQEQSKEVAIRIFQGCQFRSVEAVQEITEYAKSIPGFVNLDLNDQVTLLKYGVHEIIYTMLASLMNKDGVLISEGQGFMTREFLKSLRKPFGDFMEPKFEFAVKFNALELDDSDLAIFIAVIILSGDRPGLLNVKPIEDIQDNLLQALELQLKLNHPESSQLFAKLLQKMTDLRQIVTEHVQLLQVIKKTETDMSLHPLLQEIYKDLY

[6] = target: T4, Peroxisome proliferator-activated receptor delta (Homo sapiens, UniProt Q03181); assay: Agonist activity at human PPARdelta expressed in HepG2 cells co-transfected with PPRE3-TK-luc assessed as beta-galactosidase activity after 20 to 22 hrs by luciferase based transactivation assay; format: functional, cell-based
T4 sequence (Q03181 whole entry): T1 sequence (whole entry)

[7] = target: T5, Peroxisome proliferator-activated receptor alpha (Homo sapiens, UniProt Q07869); assay: Agonist activity at human PPARalpha expressed in HepG2 cells co-transfected with PPRE3-TK-luc assessed as beta-galactosidase activity after 20 to 22 hrs by luciferase based transactivation assay; format: functional, cell-based
T5 sequence (Q07869 whole entry): T2 sequence (whole entry)

Mus musculus [8] = assay: Antihyperglycemic activity in db/db mouse assessed as reduction of serum glucose level at 10 mg/kg, po qd for 14 days relative to control; format: functional; set-up: scale not given: the % may be the effect or the level left; procedure, shortened: as §2
Syrian golden hamster [9] = assay: Antihyperlipidemic activity in high fat-high cholesterol-fructose fed hamster assessed as increase of serum HDL-cholesterol level at 10 mg/kg, po qd for 14 days; format: functional, organism-based; set-up: dose 10 mg/kg; conditions: Mesocricetus auratus
Syrian golden hamster [10] = assay: Antihyperlipidemic activity in high fat-high cholesterol-fructose fed hamster assessed as decrease of serum LDL-cholesterol level at 10 mg/kg, po qd for 14 days; format: functional, organism-based; set-up: dose 10 mg/kg; conditions: Mesocricetus auratus
Mus musculus [11] = assay: Antihyperlipidemic activity in db/db mouse assessed as reduction of serum triglyceride level at 10 mg/kg, po qd for 14 days relative to control; format: functional; set-up: scale not given: the % may be the effect or the level left; procedure, shortened: as §2

SMILES	Emax [1] [%]	Emax [2] [%]	also measured
C/C(=N\OCc1nc(-c2ccc(C)cc2)oc1C)c1ccc(OCC(=O)O)cc1	48.1	51.1	
CCC/C(=N\OCc1nc(-c2ccccc2)oc1C)c1ccc(OCC(=O)O)c(C)c1	51.7	14.1	
Cc1ccc(-c2nc(CO/N=C(/c3ccc(OCC(=O)O)c(C)c3)C3CCCCC3)c(C)o2)cc1	56.6	14.1	
CCO[C@@H](Cc1ccc(OCCc2ccc(OS(C)(=O)=O)cc2)cc1)C(=O)O [TESAGLITAZAR]			Activity (Mus musculus [3]): -54.4%; Activity (Mus musculus [4]): -60.2%
CC/C(=N\OCc1nc(-c2ccccc2)oc1C)c1ccc(OCC(=O)O)cc1	46.4	42.5	
CC/C(=N\OCc1sc(-c2ccc(C(F)(F)F)cc2)nc1C)c1ccc(OCC(=O)O)c(C)c1	61.9	96.4	pEC50 [5]: 6.10; pEC50 [6]: 6.10; pEC50 [7]: 6.92
C/C(=N\OCc1nc(-c2ccc(C)cc2)oc1C)c1ccc(OCC(=O)O)c(C)c1	67.6	45.3	pEC50 [5]: 6.40; pEC50 [6]: 6.52; pEC50 [7]: 6.82
Cc1cc(/C(=N/OCc2sc(-c3ccc(C(F)(F)F)cc3)nc2C)C2CCCCC2)ccc1OCC(=O)O	98.7	57.9	pEC50 [5]: 6.00; pEC50 [6]: 6.15; pEC50 [7]: 5.80
C/C(=N\OCc1nc(-c2ccccc2)oc1C)c1ccc(OCC(=O)O)c(C)c1	74.5	84.5	Activity (Mus musculus [8]): -59.9%; Activity (Syrian golden hamster [9]): Active; pEC50 [5]: 6.52; Activity (Syrian golden hamster [10]): Active; pEC50 [6]: 6.10; Activity (Mus musculus [11]): -52.4%; pEC50 [7]: 6.30
CC/C(=N\OCc1nc(-c2ccc(C)cc2)oc1C)c1ccc(OCC(=O)O)cc1	49.2	68.5	
C/C(=N\OCc1nc(-c2ccccc2)oc1C)c1ccc(OCC(=O)O)cc1	52.1	58.8	
CC/C(=N\OCc1nc(-c2ccccc2)oc1C)c1ccc(OCC(=O)O)c(C)c1	72.3	56.4	
Cc1cc(/C(=N/OCc2nc(-c3ccccc3)oc2C)C2CCCCC2)ccc1OCC(=O)O	58.8	9.7	
CC(C)(Oc1ccc(CCNC(=O)c2ccc(Cl)cc2)cc1)C(=O)O [BEZAFIBRATE]			pEC50 [5]: 4.24; pEC50 [6]: 4.72
CCC/C(=N\OCc1nc(-c2ccc(C)cc2)oc1C)c1ccc(OCC(=O)O)c(C)c1	46.8	33.3	
CC/C(=N\OCc1sc(-c2ccc(C(F)(F)F)cc2)nc1C)c1ccc(OCC(=O)O)cc1	41.4	97.5	
CC/C(=N\OCc1nc(-c2ccc(C)cc2)oc1C)c1ccc(OCC(=O)O)c(C)c1	56.3	72.6	
C/C(=N\OCc1sc(-c2ccc(C(F)(F)F)cc2)nc1C)c1ccc(OCC(=O)O)c(C)c1	90.1	99.8	Activity (Mus musculus [8]): -23.2%; Activity (Syrian golden hamster [9]): Active; pEC50 [5]: 8.22; Activity (Syrian golden hamster [10]): Active; pEC50 [6]: 8.00; Activity (Mus musculus [11]): -36.5%; pEC50 [7]: 8.10
CCC/C(=N\OCc1sc(-c2ccc(C(F)(F)F)cc2)nc1C)c1ccc(OCC(=O)O)c(C)c1	48.3	58.7	
Cc1cc(SCc2sc(-c3ccc(C(F)(F)F)cc3)nc2C)ccc1OCC(=O)O		76.9	
C/C(=N\OCc1sc(-c2ccc(C(F)(F)F)cc2)nc1C)c1ccc(OCC(=O)O)cc1	60.6	86.2	
